According to ChEMBL document CHEMBL1821637, “Selective cytotoxicity of oxysterols through structural modulation on rings A and B. Synthesis, in vitro evaluation, and SAR” (J Med Chem, 2011):

Key:
HT-29 [1] = assay: Cytotoxicity against human HT-29 cells assessed as cell viability after 48 hrs by alamar blue assay; assay type: functional, cell-based; conditions: HT-29, 48 h
How it was run: (§1)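 Alamar Blue viability assay on the human cell line named (origins given: HT-29 colorectal adenocarcinoma, HepG2 hepatocellular carcinoma, LAMA-84 myeloid leukemia, A549 lung adenocarcinoma, PC3 prostate metastasis, MCF-7 breast adenocarcinoma, ARPE-19 retinal pigment epithelium, BJ skin fibroblast). Exposure was 48 h. Sterol stocks were made in DMSO. IC50 is the concentration inhibiting 50% of cellular growth, given as the mean of at least three separate experiments.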

[2] = Cytotoxicity against human ARPE19 cells assessed as cell viability after 48 hrs by alamar blue assay; assay type: cell-based, ARPE-19; conditions: Homo sapiens, ARPE-19, 48 h; how it was run: as §1
HT-29 [3] = assay: Cytotoxicity against human HT-29 cells assessed as inhibition of cell growth after 96 hrs by alamar blue assay; assay type: functional, cell-based; conditions: HT-29, 96 h
How it was run: (§2)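 HT-29 and ARPE-19 cells exposed for 96 h. ARPE-19 seeded at 5 10^3 cells/well for this period. Sterol stocks in DMSO. Viability by Alamar Blue. IC50 is the concentration inhibiting 50% of cellular growth, mean of at least three separate experiments.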

[4] = Cytotoxicity against human ARPE19 cells assessed as inhibition of cell growth after 96 hrs by alamar blue assay; assay type: cell-based; conditions: ARPE-19, 96 h; how it was run: as §2
HT-29 [5] = assay: Selectivity index, ratio of IC50 for human ARPE19 cells to IC50 for human HT-29 cells; assay type: functional

## CC(=O)O[C@H]1[C@@H](O)CC[C@]2(C)[C@H]3CC[C@]4(C)[C@@H]([C@H](C)CCCC(C)C)CC[C@H]4[C@@H]3CC[C@@]12O
HT-29 [1]
  IC50: 15.2 µM
[2]
  IC50: 37.4 µM
HT-29 [3]
  IC50: 18.7 µM
[4]
  IC50: 22.3 µM
HT-29 [5]
  Ratio IC50: 2.46

## CC(=O)O[C@H]1CC[C@]2(C)[C@H]3CC[C@]4(C)[C@@H]([C@H](C)CCCC(C)C)CC[C@H]4[C@@H]3CC[C@@]2(O)[C@H]1O
HT-29 [1]
  IC50: 18.6 µM
[2]
  IC50: 32.5 µM
HT-29 [3]
  IC50: 17.7 µM
[4]
  IC50: 21.8 µM
HT-29 [5]
  Ratio IC50: 1.75

## CC(=O)O[C@H]1CC[C@]2(C)[C@H]3CC[C@]4(C)[C@@H]([C@H](C)CCCC(C)C)CC[C@H]4[C@@H]3[C@@H](OC(C)=O)[C@@H](O)[C@@]2(O)C1
HT-29 [1]
  IC50: 20.1 µM
[2]
  IC50: 29 µM
HT-29 [3]
  IC50: 16.6 µM
[4]
  IC50: 19.5 µM
HT-29 [5]
  Ratio IC50: 1.44

## CC(=O)O[C@H]1CC[C@@]2(C)C(=C[C@H](O)[C@H]3[C@@H]4CC[C@H]([C@H](C)CCCC(C)C)[C@@]4(C)CC[C@@H]32)C1
[2]
  IC50: 46.5 µM
HT-29 [3]
  IC50: 12.4 µM
[4]
  IC50: 23.6 µM
HT-29 [5]
  Ratio IC50: 1.58

## CC(=O)O[C@H]1CC[C@]2(C)[C@H]3CC[C@]4(C)[C@@H]([C@H](C)CCCC(C)C)CC[C@H]4[C@@H]3[C@@H](O)[C@@H](O)[C@@]2(O)C1
HT-29 [1]
  IC50: 18.8 µM
[2]
  IC50: 30.5 µM
HT-29 [3]
  IC50: 14.7 µM
[4]
  IC50: 23.8 µM
HT-29 [5]
  Ratio IC50: 1.62

## CC(=O)O[C@H]1CC[C@]2(C)[C@H]3CC[C@]4(C)[C@@H]([C@H](C)CCCC(C)C)CC[C@H]4[C@@H]3C[C@@H](OC(C)=O)[C@@]2(O)C1
HT-29 [1]
  IC50: 43.1 µM
[2]
  IC50: 64.1 µM
HT-29 [3]
  IC50: 25.3 µM
[4]
  IC50: 35.4 µM
HT-29 [5]
  Ratio IC50: 1.49
